The source made the active and inactive calls.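 Rule for the calls: active = inhibition of 30% or more at any tested concentration; inactive = the rest.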
What follows are compounds tested on M17 leucyl aminopeptidase (Plasmodium falciparum 3D7) (assay: Inhibition of P. falciparum M17 aminopeptidase – biochemical, QFRET, counter-screen for PfM1AAP inhibitor project, dose response (AID 588682)). Conditions: recombinant PfM17LAP, H-Leu-NHMec fluorogenic cleavage; series mostly up to 100 µM.
In short: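 Assay system – recombinant PfM17LAP enzyme · Amount – 5 µg/mL rPFM17LAP enzyme · Medium – Tris pH 7.5 plus 2 mM CoCl2 · Also added – NHMec-releasing fluorogenic peptide substrate at 0.1 mM · Dosing – 100–0.2 µM compound series · Incubation – 90 min, room temperature · Technique – NHMec fluorescence, excitation 370 nm, emission 460 nm · Read-out – % enzyme inhibition · Replicates – triplicate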
O=C(NCc1ccc2c(c1)OCO2)C1CCN(S(=O)(=O)c2ccc(-c3ccccc3)s2)CC1 was tested, and the outcome was “inactive”. With CC[C@H](C)[C@H](NS(=O)(=O)c1ccc(Br)s1)C(=O)NCc1ccc(F)cc1 the outcome was “inactive”. CC[C@H](C)[C@H](NC(=O)c1ccc(C(C)(C)C)cc1)C(=O)NCc1ccc(C(F)(F)F)cc1 was tested, and the outcome was “inactive”. For COc1cccc(-c2ccc(S(=O)(=O)N3CCC(C(=O)NCc4ccc5c(c4)OCO5)CC3)s2)c1, the outcome was “inactive”. For O=C(NCc1ccc2c(c1)OCO2)C1CCN(S(=O)(=O)c2ccc(-c3cccc(F)c3)s2)CC1, the outcome was “inactive”. For CC[C@H](C)[C@H](NC(=O)c1ccc([N+](=O)[O-])cc1)C(=O)NCc1ccc(C(F)(F)F)cc1, the outcome was “inactive”. In the case of CC[C@H](C)[C@H](NC(=O)c1ccc([N+](=O)[O-])cc1)C(=O)NCc1ccccc1, the outcome is reported as “inactive”. With CN(C)c1ccc(CNC(=O)C2CCN(S(=O)(=O)c3ccc(Br)s3)CC2)cc1 the outcome was “inactive”. In the case of CC[C@H](C)[C@H](NC(=O)c1ccc([N+](=O)[O-])cc1)C(=O)NCc1ccc(F)cc1, the outcome is reported as “inactive”. In the case of CC[C@H](C)[C@H](NS(=O)(=O)c1cccs1)C(=O)NCc1ccc(F)cc1, the outcome is reported as “inactive”. COc1ccc(-c2ccc(S(=O)(=O)N3CCC(C(=O)NCc4ccc5c(c4)OCO5)CC3)s2)cc1 was tested, and the outcome was “inactive”. With CC[C@H](C)[C@H](NS(=O)(=O)c1ccc(Br)s1)C(=O)O the outcome was “inactive”. With CC[C@H](C)[C@H](NS(=O)(=O)c1ccc(Br)s1)C(=O)NCc1ccc(C(F)(F)F)cc1 the outcome was “inactive”. For O=C(NCc1ccc2c(c1)OCO2)C1CCN(S(=O)(=O)c2ccc(-c3ccc(F)cc3)s2)CC1, the outcome was “inactive”. In the case of O=C(NCc1ccc2c(c1)OCO2)C1CCN(S(=O)(=O)c2ccc(-c3cncc4ccccc34)s2)CC1, the outcome is reported as “inactive”. In the case of CC(C)(C)c1ccc(-c2ccc(S(=O)(=O)N3CCC(C(=O)NCc4ccc5c(c4)OCO5)CC3)s2)cc1, the outcome is reported as “inactive”. In the case of CC(=O)Nc1cccc(-c2ccc(S(=O)(=O)N3CCC(C(=O)NCc4ccc5c(c4)OCO5)CC3)s2)c1, the outcome is reported as “inactive”.
